From PubChem
Sampled rows, rich in hits. Any-hit rate of the full collection: about 1.9%.
TbMetRS inhib: T. brucei MetRS inhibitors, primary screen, biochemical, luminescence; purified T. brucei MetRS, ATP depletion, Kinase-Glo luminescence; AID 624268, 2012; methionyl-tRNA synthetase (Trypanosoma brucei brucei); inhibition, % at 11.9 µM; hit rate 0.4% among 360,000;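 active = inhibition above a per-plate cutoff of the control wells' mean inhibition plus 3 SD, cut at about 5.5% in these data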;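 also: 0% = DMSO wells median and 100% = median of wells with control inhibitor compound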
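Material: parasite MetRS enzyme / Replication: singlicate, one well per compound / Signal: luminescence of leftover ATP / Schedule: 2 h aminoacylation at 25 °C after 15 min preincubation / Medium: HEPES-MgCl2-KCl buffer plus DTT, spermine, BSA, pyrophosphatase / Doses: 11.9 µM single point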
DSG3 Ab inh: inhibitors of pemphigus antibody binding to DSG3, primary screen, biochemical, bead-based, flow cytometry, scFv-GFP; Desmoglein-3 (Homo sapiens), P32926; DSG3-coupled beads, scFv-anti-DSG3-GFP binding; stronger effect = lower value; binding (percent of control), % at 10 µM; hit rate 0.48% among 310,000;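 active = binding more than 3 SD below its plate's average and above zero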
HCV core dimer: inhibitors of HCV core protein dimerization, primary screen, biochemical, TR-FRET, high-throughput. TR-FRET GST/Flag-core106 dimerization, 1536-well. inhibition, % at 5 µM. hit rate 0.33% among 300,000;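 active = inhibition above the mean of all tested compounds plus 3 SD, set per screening campaign, cut at about 45% in these data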
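assay system = GST-tagged and Flag-tagged HCV core protein residues 1-106 | controls = unlabelled core106 and no-GST-core106 wells | incubation = compound-protein-antibody incubation 4 h at 22.5 °C | probe or stimulus = Eu donor and XL665 acceptor anti-tag antibodies | read-out = % inhibition based on acceptor/donor emission ratio | signal = TR-FRET 671 and 617 nm emission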
NadD block: inhibitors of S. aureus NadD, primary screen, biochemical, colorimetric, uHTS; purified NadD enzyme, colorimetric absorbance read-out; inhibition, % at 20 µM; hit rate 0.78% among 360,000; AID 602399, 2012; in the data active = inhibition above about 26%
Rce1 inh: yeast Rce1p protease inhibitors, primary screen, biochemical, fluorescence, cell-free homogeneous; yeast membranes, quenched prenylated peptide cleavage fluorescence; AID 2563, 2010; calls only; hit rate 0.27% among 290,000; CAAX prenyl protease 2 (Saccharomyces cerevisiae (strain ATCC 204508 / S288c)), Q03530;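 active = fall in fluorescence gain of 50% or more versus controls, with final raw signal at or below 3038400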;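 also: plate controls were neutral control wells for no effect and wells lacking membranes for full effect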
Target sequence (Q03530 whole entry, looked up): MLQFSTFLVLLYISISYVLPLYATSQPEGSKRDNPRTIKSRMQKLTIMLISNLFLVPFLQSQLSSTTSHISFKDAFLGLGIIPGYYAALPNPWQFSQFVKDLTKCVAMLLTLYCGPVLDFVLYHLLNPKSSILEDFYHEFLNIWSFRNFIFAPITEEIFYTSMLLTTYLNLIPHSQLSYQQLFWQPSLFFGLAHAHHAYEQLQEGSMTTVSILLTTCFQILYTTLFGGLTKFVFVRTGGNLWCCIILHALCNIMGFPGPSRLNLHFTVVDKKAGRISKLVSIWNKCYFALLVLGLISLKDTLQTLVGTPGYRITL
NadD inh conf: inhibitors of S. aureus NadD, confirmation, biochemical, colorimetric, single concentration; shares compounds with NadD block; purified S. aureus NadD, colorimetric enzyme assay; inhibition, % at 20 µM; hit rate 13% among 2,000; AID 624309, 2012; in the data active = inhibition mostly above about 42%, no sharp cut-off; inactive = mostly below about 42%
Starred values were filed as active, the others as inactive; i = inactive; x = no result shown.

SMILES | TbMetRS inhib | DSG3 Ab inh | HCV core dimer | NadD block | Rce1 inh | NadD inh conf
Nc1nc(N)c2c(n1)CN(Cc1ccc(Cl)cc1)C2 | 1 | 109 | x | -2 | x | x
COc1cc(NC(=O)CCS(=O)(=O)c2ccc3c(c2)oc(=O)n3C)cc(OC)c1OC | 0 | x | 2 | -1 | i | x
Cc1cc(/C=C2/C(=O)NN(c3ccccc3)C2=O)c(C)n1-c1ccc(O)cc1 | 0 | 109 | -12 | 4 | i | x
O=C(/C=C/c1ccc([N+](=O)[O-])cc1)/C=C/c1ccco1 | 0 | 102 | -24 | 38* | i | 32
COc1ccc(OC)c(N=c2ssnc2Cl)c1 | -1 | 101 | 1 | 4 | i | x
O=[N+]([O-])c1ccc(O)c(-c2nc(-c3ccccc3)c(-c3cccs3)[nH]2)c1 | 0 | 104 | 15 | 34* | i | 10
O=C(CSc1ccc(-c2cccs2)nn1)N1CCCCCC1 | 1 | 108 | -1 | -1 | i | x
CN(C)c1ccc(C(CN)c2c[nH]c3ccccc23)cc1 (configuration not stated) | 1 | 100 | -1 | 31* | i | 11
Nc1c(C(=O)O)sc2nc(-c3ccc(F)cc3)cc(-c3ccccc3)c12 | 0 | 83 | 16 | 37* | i | 29
COc1ccc(C(C(=O)NC2CCCCC2)N(CC2CCCO2)C(=O)CCCC(=O)Nc2ccccn2)cc1 (configuration not stated) | -1 | x | x | -1 | i | x
O=C(N/N=C/C=C\c1ccccc1[N+](=O)[O-])c1cc(-c2ccc3ccccc3c2)n[nH]1 | 0 | 94 | x | 43* | i | 27*
CCN(CC)S(=O)(=O)c1ccc2oc(SCC(=O)NC3CC3)nc2c1 | 0 | 102 | 11 | -5 | i | x
COC(=O)CC(NC(=O)c1ccco1)c1ccc(C(C)C)cc1 (configuration not stated) | 0 | 97 | 1 | 0 | i | x
O=C(Nc1cccc(-c2csc(Nc3ccccc3)n2)c1)c1cc([N+](=O)[O-])cc(C(F)(F)F)c1 | 0 | 96 | 18 | 37* | i | 9
CCCS(=O)(=O)c1c(S(=O)(=O)CCC)c2c(N)cccn2c1C(=O)c1ccc(Br)cc1 | -1 | 97 | 26 | 26 | i | x
c1coc(CNc2ncnc3nc[nH]c23)c1 | -1 | 94 | 5 | 2 | i | x
Oc1ccc(-c2nc3ccccc3s2)c(O)c1 | 0 | 100 | 3 | -2 | i | x
COc1ccc(-c2csc(NC(=O)c3ccccc3NS(=O)(=O)c3ccc(C)cc3)n2)cc1 | -1 | 100 | 17 | 42* | i | 51*
O=C(CSc1nc(O)c(Cc2ccccc2)c(=O)[nH]1)c1ccccc1 | 0 | 90 | 5 | -5 | i | x
CCCCCCCCCCCCCCCC[n+]1ccc(C(N)=O)cc1 | -1 | 94 | -15 | 29* | x | -5
CS(=O)(=O)c1ccc(C(=O)Nc2nc(-c3ccco3)c(-c3ccco3)s2)cc1 | 0 | 101 | x | 29* | x | 7
CN(C(=O)CS(=O)(=O)c1cccc(Cl)c1)c1ccccc1 | 1 | 107 | -1 | 0 | i | x
Cc1ccc(C(CCN(Cc2ccccc2)C(=O)c2ccco2)c2ccco2)cc1 (configuration not stated) | -1 | 106 | 38 | 38* | i | 37
COc1ccccc1-c1nnc(SCC(=O)OC(C)C)o1 | 0 | 100 | -1 | 1 | i | x
COc1ccc(-c2nnc(NC(=O)c3ccc(S(=O)(=O)N4CCc5ccccc5C4)cc3)o2)cc1 | 0 | x | -4 | 84* | i | 14
O=C1NC(=Nc2ccc(Cl)cc2)/C(=C/c2ccco2)S1 | 2 | 93 | 33 | 37* | i | -1
